Data from ChEMBL document CHEMBL4706614, “Design, synthesis and biological evaluation of novel naphthoquinone-4-aminobenzensulfonamide/carboxamide derivatives as proteasome inhibitors” (Eur J Med Chem, 2021).
pIC50: −log10 of the molar value. Activity calls are given as the source filed them. No cut-off for these calls is given here. Residues, ends and D or L forms follow the SMILES beside them. *: point of attachment. Cbz = O=C(OCc1ccccc1)*

Legend:
[1] = target: Proteasome Macropain subunit (Homo sapiens) (UniProt P49721); assay: Inhibition of trypsin-like activity 20S proteasome beta subunit 2 of human MCF7 cells using fluorogenic substrate Boc-LRR-AMC at 10 uM after 1 hr by fluorescence analysis relative to control; assay type: cell-based
Summary of the method: (§1)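 Screen at 10 µM: MCF-7 lysates (sucrose/HEPES/MgCl2/EDTA buffer, 1 mM DTT) preincubated 10 min in 225 mM Tris pH 7.8, 7.5 mM MgOAc, 7.5 mM MgCl2, 45 mM KCl, 1 mM DTT; compound 1 h at 37 °C, then substrate 1 h at 37 °C; AMC release ex 360/em 460 nm versus DMSO; MG-132 positive control.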

[2] = target: T1, Proteasome Macropain subunit MB1 (Homo sapiens) (UniProt P28074); assay: Inhibition of chymotrypsin-like activity 20S proteasome beta subunit 5 of human MCF7 cells using fluorogenic substrate Suc-LLVY-AMC at 10 uM after 1 hr by fluorescence analysis relative to control; assay type: cell-based; summary of the method: as §1
T1 sequence (whole entry): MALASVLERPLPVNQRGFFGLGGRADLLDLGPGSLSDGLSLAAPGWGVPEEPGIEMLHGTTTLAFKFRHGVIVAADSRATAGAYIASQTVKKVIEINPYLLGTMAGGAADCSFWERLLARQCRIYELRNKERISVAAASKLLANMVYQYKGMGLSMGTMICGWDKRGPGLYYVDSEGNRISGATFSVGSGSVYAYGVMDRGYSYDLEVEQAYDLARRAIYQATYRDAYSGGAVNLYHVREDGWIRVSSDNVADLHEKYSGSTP

[3] = target: T2, Proteasome component C5 (Homo sapiens) (UniProt P20618); assay: Inhibition of caspase-like activity 20S proteasome beta subunit 1 of human MCF7 cells using fluorogenic substrate Z-LLE-AMC at 10 uM after 1 hr by fluorescence analysis relative to control; assay type: cell-based; summary of the method: as §1
T2 sequence (whole entry): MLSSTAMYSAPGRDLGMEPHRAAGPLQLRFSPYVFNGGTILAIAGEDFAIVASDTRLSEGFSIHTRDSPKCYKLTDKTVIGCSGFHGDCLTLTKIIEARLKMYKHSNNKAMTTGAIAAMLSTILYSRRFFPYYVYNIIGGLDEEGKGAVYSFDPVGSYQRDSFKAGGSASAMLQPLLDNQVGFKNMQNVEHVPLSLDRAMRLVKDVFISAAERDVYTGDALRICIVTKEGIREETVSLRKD

[4] = system: MCF7; assay: Antiproliferative activity against human MCF7 cells assessed as cell viability after 48 hrs MTT assay; assay type: functional, cell-based; conditions: MCF7, 48 h
Summary of the method: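 MTT:medium (1:9) added 4 h at 37°C, formazan dissolved in DMSO, absorbance 570 nm. DMSO solvent control; triplicate; IC50 = concentration inhibiting 50% of viability.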

[5] = target: T3, Proteasome Macropain subunit MB1 (Homo sapiens, UniProt P28074); assay: Inhibition of chymotrypsin-like activity 20S proteasome beta subunit 5 of human MCF7 cells using fluorogenic substrate Suc-LLVY-AMC after 1 hr by fluorescence analysis; assay type: cell-based
T3 sequence (P28074 whole entry): T1 sequence (whole entry)
Summary of the method: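 For IC50, intact MCF-7 cells treated 12 h with compounds, then lysed (sucrose/HEPES/MgCl2/EDTA, 1 mM DTT); extracts in Tris pH 7.8/MgOAc/MgCl2/KCl/DTT mix with substrate 1 h at 37 °C; AMC fluorescence ex 360/em 460 nm, normalized to BCA total protein; DMSO solvent and MG-132 positive controls.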

[6] = system: MCF7; assay: Increase in K48-linked polyubiquitinated protein expression in human MCF7 cells at IC50 after 12 hrs by Western blot analysis; assay type: functional, cell-based
[7] = system: MCF7; assay: Effect on 20S proteasome beta subunit 5 expression in human MCF7 cells at IC50 after 12 hrs by Western blot analysis; assay type: functional, cell-based

Proteasome Macropain subunit (Homo sapiens), sequence (P49721 whole entry): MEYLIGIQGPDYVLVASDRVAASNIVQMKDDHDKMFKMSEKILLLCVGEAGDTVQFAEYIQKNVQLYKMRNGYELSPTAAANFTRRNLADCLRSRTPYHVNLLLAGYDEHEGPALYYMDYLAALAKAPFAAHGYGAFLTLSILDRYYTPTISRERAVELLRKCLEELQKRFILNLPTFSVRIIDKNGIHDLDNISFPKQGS

Structure (SMILES) | inhibition [1] | inhibition [2] [%] | inhibition [3] | pIC50 [4] | pIC50 [5] | Activity [6] | Activity [7]
O=C(Nc1ccncc1)c1ccc(NC2=C(Cl)C(=O)c3ccccc3C2=O)cc1 | 2.43% | 8.96 | 7.87% | 4.68 | – | – | –
Cc1cccnc1NC(=O)c1ccc(NC2=C(Cl)C(=O)c3ccccc3C2=O)cc1 | inactive | 11.4 | 9.52% | 5.36 | – | – | –
Cc1cccc(NC(=O)c2ccc(NC3=C(Cl)C(=O)c4ccccc4C3=O)cc2)c1 | 3.39% | 14.6 | 15.1% | 4.84 | – | – | –
CC(C)c1ccccc1NS(=O)(=O)c1ccc(NC2=C(Cl)C(=O)c3ccccc3C2=O)cc1 | 17.1% | 20 | 11.5% | 5.27 | – | – | –
O=C1C(Cl)=C(Nc2ccc(S(=O)(=O)Nc3ccc(Cl)cn3)cc2)C(=O)c2ccccc21 | 35% | 42.3 | 28.9% | 5.35 | 5.00 | Active | inactive
O=C1C(Cl)=C(Nc2ccc(S(=O)(=O)Nc3cccc4ccccc34)cc2)C(=O)c2ccccc21 | 21.2% | 18.4 | 15.4% | 5.48 | – | – | –
O=C1C(Cl)=C(Nc2ccc(S(=O)(=O)Nc3cccnc3Cl)cc2)C(=O)c2ccccc21 | 22.1% | 22.4 | 11.2% | 5.33 | – | – | –
O=C(Nc1cccc(Cl)c1)c1ccc(NC2=C(Cl)C(=O)c3ccccc3C2=O)cc1 | 27.6% | 21.6 | 11.7% | 4.78 | – | – | –
O=C(Nc1ccc(Cl)cn1)c1ccc(NC2=C(Cl)C(=O)c3ccccc3C2=O)cc1 | inactive | 19.4 | 8.55% | 5.21 | – | – | –
O=C1C(Cl)=C(Nc2ccc(S(=O)(=O)Nc3ccc([N+](=O)[O-])cc3)cc2)C(=O)c2ccccc21 | 22.7% | 26 | 14.1% | 5.55 | – | – | –
O=C(Nc1ccccc1)c1ccc(NC2=C(Cl)C(=O)c3ccccc3C2=O)cc1 | 3.19% | 4.03 | 10.7% | 4.81 | – | – | –
O=C1C(Cl)=C(Nc2ccc(S(=O)(=O)Nc3cccc([N+](=O)[O-])c3)cc2)C(=O)c2ccccc21 | 19.4% | 23.5 | 7.44% | 5.66 | – | – | –
O=C(Nc1ccc([N+](=O)[O-])cc1)c1ccc(NC2=C(Cl)C(=O)c3ccccc3C2=O)cc1 | 30.5% | 35.3 | 22.8% | 4.79 | 4.48 | – | –
O=C(Nc1nccs1)c1ccc(NC2=C(Cl)C(=O)c3ccccc3C2=O)cc1 | inactive | 19.6 | 3.59% | 5.42 | – | – | –
O=C1C(Cl)=C(Nc2ccc(S(=O)(=O)Nc3ccccc3[N+](=O)[O-])cc2)C(=O)c2ccccc21 | 21.3% | 17.3 | 14.2% | 5.40 | – | – | –
CCc1ccccc1NS(=O)(=O)c1ccc(NC2=C(Cl)C(=O)c3ccccc3C2=O)cc1 | 21.1% | 17.4 | 13.9% | 5.61 | – | – | –
O=C(Nc1cccc2ccccc12)c1ccc(NC2=C(Cl)C(=O)c3ccccc3C2=O)cc1 | 4.41% | 16.9 | 16.7% | 5.32 | – | – | –

Second part, led by results:

inhibition [1] | inhibition [2] [%] | inhibition [3] | pIC50 [4] | pIC50 [5] | Structure (SMILES) | Activity [6] | Activity [7]
1.55% | 15.8 | inactive | 5.34 | – | O=C(Nc1ccc(Cl)cc1)c1ccc(NC2=C(Cl)C(=O)c3ccccc3C2=O)cc1 | – | –
11.6% | 10.1 | inactive | 5.75 | – | Cc1ccc(NS(=O)(=O)c2ccc(NC3=C(Cl)C(=O)c4ccccc4C3=O)cc2)nc1 | – | –
inactive | 17.2 | 9.94% | 5.58 | – | CC(C)c1ccccc1NC(=O)c1ccc(NC2=C(Cl)C(=O)c3ccccc3C2=O)cc1 | – | –
24.5% | 28.8 | 14.2% | 5.68 | – | O=C1C(Cl)=C(Nc2ccc(S(=O)(=O)Nc3cccc(Cl)c3)cc2)C(=O)c2ccccc21 | – | –
2.76% | 10.8 | 16.2% | 5.74 | – | O=C1C(Cl)=C(Nc2ccc(S(=O)(=O)N3CCOCC3)cc2)C(=O)c2ccccc21 | – | –
– | – | – | 6.03 | – | COc1cccc2c1C(=O)c1c(O)c3c(c(O)c1C2=O)C[C@@](O)(C(=O)CO)C[C@@H]3O[C@H]1C[C@H](N)[C@H](O)[C@H](C)O1 [DOXORUBICIN] | – | –
22.7% | 20 | 12% | 5.66 | – | COc1cc(NS(=O)(=O)c2ccc(NC3=C(Cl)C(=O)c4ccccc4C3=O)cc2)cc(OC)c1 | – | –
21% | 24.8 | 15.4% | 5.37 | – | Cc1csc(NS(=O)(=O)c2ccc(NC3=C(Cl)C(=O)c4ccccc4C3=O)cc2)n1 | – | –
23.8% | 22.2 | 10% | 5.47 | – | O=C1C(Cl)=C(Nc2ccc(S(=O)(=O)Nc3ccc(Br)cc3)cc2)C(=O)c2ccccc21 | – | –
inactive | 22 | 7.42% | 5.38 | – | Cc1ccc(NC(=O)c2ccc(NC3=C(Cl)C(=O)c4ccccc4C3=O)cc2)nc1 | – | –
7.11% | 22.3 | 7.76% | 5.61 | – | Cc1csc(NC(=O)c2ccc(NC3=C(Cl)C(=O)c4ccccc4C3=O)cc2)n1 | – | –
29.6% | 36.8 | 18.8% | 5.71 | 4.90 | O=C1C(Cl)=C(Nc2ccc(S(=O)(=O)Nc3ccccn3)cc2)C(=O)c2ccccc21 | Active | inactive
7.26% | 11.7 | 3.35% | 5.68 | – | Cc1ccnc(NS(=O)(=O)c2ccc(NC3=C(Cl)C(=O)c4ccccc4C3=O)cc2)c1 | – | –
inactive | 16.6 | 8.37% | 5.76 | – | Cc1ccnc(NC(=O)c2ccc(NC3=C(Cl)C(=O)c4ccccc4C3=O)cc2)c1 | – | –
6.55% | 18.9 | 8.36% | 4.99 | – | Cc1cc(NC(=O)c2ccc(NC3=C(Cl)C(=O)c4ccccc4C3=O)cc2)no1 | – | –
6.29% | 3.25 | 1.21% | 5.59 | – | O=C1C(Cl)=C(Nc2ccc(S(=O)(=O)Nc3ccccc3Cl)cc2)C(=O)c2ccccc21 | – | –
inactive | 16.3 | 1.2% | 5.22 | – | O=C(Nc1cccnc1)c1ccc(NC2=C(Cl)C(=O)c3ccccc3C2=O)cc1 | – | –
13% | 14.8 | 9.01% | 5.72 | – | Cc1cccnc1NS(=O)(=O)c1ccc(NC2=C(Cl)C(=O)c3ccccc3C2=O)cc1 | – | –
51.4% | 38.2 | 18.4% | – | – | CC(C)C[C@@H](C=O)NC(=O)[C@H](CC(C)C)NC(=O)[C@H](CC(C)C)NC(=O)OCc1ccccc1 (Cbz-Leu-Leu-Leu-aldehyde) | – | –
